The nature of the series: Toxicity liver stage against HepG2, at 10uM. Conditions: human, HepG2-A16-CD81EGFP cells; read-out: INHIBITION
Type of series: cell-based. More on the design: test concentration 10 uM, cell line HepG2-A16-CD81EGFP. The method, boiled down: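 Uninfected HepG2-A16-CD81EGFP cells, 3 × 10^3 per well, 1536-well, plated on prespotted compound at 10 μM final, parasite-free screening media added to match infected plates; puromycin 10 μM positive, DMSO 0.5% negative; run in parallel with 48 h PbLuc assay at 37 °C, 5% CO2; viability by CellTiter-Glo luminescence, normalized to controls.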
On to `CCC1CCc2c(c3ccccc3[nH]c2=O)O1` (stereo not drawn), for which the cytotoxicity at 10 µM was -1.1%.
For the compound `COc1ccc(CN2C[C@@H](F)[C@@H](OCc3nc4ccccc4[nH]3)C2)cn1`, the cytotoxicity at 10 µM was -2.59%.
On to `CC(C)(C)c1coc([C@@H]2COCCN2Cc2c[nH]c3ccccc23)n1`, for which the cytotoxicity at 10 µM was -1.23%.
With `CN(C)CCNc1c(-c2ccccc2)c(=O)c1=O` the figure was -9.11%.
Consider `Cc1cccc(C(=O)N2CCCSCC2CN2CCCC2)c1` (stereo not drawn), for which the cytotoxicity at 10 µM amounted to 8.77%.
As for `O=C(N1CCOCC1)N1CC[C@H]2[C@@H]1CCC(=O)N2c1ccccc1`, the cytotoxicity at 10 µM turned out to be 6.53%.
`Cc1cc(CN2CCC3(CC2)COC(COc2ccccn2)C3)no1` (stereo not drawn): the cytotoxicity at 10 µM came out at 5.8%.
Regarding `COCCNC(=O)CSCc1nc(O)c2cc(C(C)C)sc2n1`, the cytotoxicity at 10 µM was -3.46%.
As for `COCCCN1C(=O)CC(N2CCN(c3ccc(F)cc3)CC2)C1=O` (stereo not drawn), the cytotoxicity at 10 µM was 2.57%.
For `CCOC(=O)CC(c1ccc(OC)c(OC)c1)c1c(O)n[nH]c1C` (stereo not drawn), the cytotoxicity at 10 µM worked out at 1.64%.
For the compound `Cc1cc(C)c2c(c1)C1(CC(=O)Nc3c1cnn3C(C)C)C(=O)N2` (stereo not drawn), the cytotoxicity at 10 µM was -2.51%.
The value for `COC(=O)CNC(=O)CSCc1nc(O)c2cc(C(C)C)sc2n1` was 7.72%; that for `COc1cccc2ccn(CCC(=O)N3CCCC(C(=O)O)C3)c12` (stereo not drawn) was -9.42%.
With `Cc1cccn2c(=O)cc(OC(=O)c3ccccc3)nc12` the figure was 0.64%; with `Cc1nc(C)n(CC2CN(c3ncccn3)Cc3nccn3C2)n1` (stereo not drawn), -8.5%; with `Cn1cc(CN2CC3(CCN(C(=O)c4ccoc4)C3)C2)cn1`, -8.45%.
Take `COCC1CC2(CCN(C(=O)c3ccc(OC)c(Cl)c3)CC2)CO1` (stereo not drawn): the cytotoxicity at 10 µM was found to be 15.4%.
As for `COC(=O)Cn1ccc(=O)c2ccc(OC)cc21`, the cytotoxicity at 10 µM was -20.7%.
With `CC(=O)N1CCOCC(Cc2ccc3c(ccn3C)c2)C1` (stereo not drawn) the figure was 4.3%; with `Nc1ncnc2nc(C3CCN(C(=O)Cc4ccc(F)cc4)C3)ccc12` (stereo not drawn), 1.76%.
The value for `CC(C)c1ncc(CN2CCCC2c2[nH]ncc2C(=O)N(C)C)cn1` (stereo not drawn) was 0.974%; that for `CC(=O)NCc1nccnc1C1CCN(C(=O)c2cc[nH]n2)CC1` was -6.74%; that for `O=C(Nc1nncs1)c1ccc(O)nc1` was -6.37%.
Take `CC(C1CC1)N(C(=O)CNc1ccc(C#N)cc1)C1CC1` (stereo not drawn): the cytotoxicity at 10 µM is -5.28%.
The value for `O=C(NCc1ccnc(OCC(F)(F)F)c1)NCC1CCCO1` (stereo not drawn) was -4.05%; that for `Cc1ccc(C2CN(CCCS(=O)(=O)C(C)C)CCO2)c(C)c1` (stereo not drawn) was -2.36%; that for `N#Cc1cn(C2CC2)c(=O)n(Cc2noc(-c3ccsc3)n2)c1=O` was 0.836%.
With `OC(CNCCc1nnc2ccccn12)c1ccc2c(c1)OCO2` (stereo not drawn) the figure was 4.06%.
With `Cc1csc(C(C)(C)NCCCS(C)(=O)=O)n1` the figure was 6.11%; with `Cc1nc(C(C)C)sc1C(C)N(C)C(=O)c1ccc(=O)n(C)n1` (stereo not drawn), -1.94%.
For the compound `CC(C)CCc1noc(CN2CCCC(CNS(N)(=O)=O)C2)n1` (stereo not drawn), the cytotoxicity at 10 µM was 2.48%.
The value for `NC(=O)C(NC(=O)COCCc1ccccc1)c1ccccc1F` (stereo not drawn) was -11%; that for `O=C(NCCN1CCOCC1)NCc1ccccc1-n1cccn1` was -6.32%.
`CC(C)(C)S(=O)(=O)CCNC(=O)c1ccc2cc[nH]c2c1`: the cytotoxicity at 10 µM was -2.61%.
Turning to `O=C(c1ccc2c(c1)CCC2)N1CCCCC1C1OCCO1` (stereo not drawn), the cytotoxicity at 10 µM turned out to be 0.197%.
The value for `CC(=O)N1CCN(C(=O)c2c(Cl)c3ccccc3n2C)CC1` was 12.5%; that for `Cc1ncncc1C(=O)N1CCCC(n2ccnc2C)C1` (stereo not drawn) was -2.17%.
The value for `O=C(CN1CCS(=O)(=O)CC1)NCc1cccc(Br)c1` was 6.32%.
The value for `C[S+]([O-])c1nncn1CCc1ccccc1` (stereo not drawn) was -12.6%; that for `Cc1ccc(N(C)C2CCN(C(=O)c3n[nH]c4c3CCC4)CC2)nn1` was 8%.
As to `Cc1ccc(Br)cc1C(=O)Nc1cc(C(N)=O)n(C)c1`, the cytotoxicity at 10 µM came out at 1.41%.
With `CC(C)OCc1noc(C2CC=CC2)n1` the figure was 16.5%.
The value for `CN(C)CC1CN(Cc2c(Cl)ccc3cccnc23)CCO1` (stereo not drawn) was 4.2%; that for `c1cc(CN2CCCC2)ccc1CNc1cncc2nnnn12` was 3.99%.
The value for `CN(C)Cc1nc(C2(NC(=O)Nc3ccccc3)CCCC2)no1` was -0.871%; that for `O=S(=O)(NC1CCC2(CC1)OCCO2)c1ccccc1Br` was -9.01%; that for `COCCNC(=O)N1CC(Cc2ccccc2F)C1` was -6.4%.
Turning to `COc1ccc(OC)c(CCNc2ncc(S(N)(=O)=O)s2)c1`, the cytotoxicity at 10 µM was 3.75%.
The value for `Cc1cc(CN(C)Cc2cc3c(cc2OC(F)F)OCO3)on1` was 0.658%; that for `COc1ccc(OCC(=O)NC(C)c2ccc(F)cc2)c(C(=O)O)c1` (stereo not drawn) was 2.89%.
The value for `O=S(=O)(CCN1CCOC(Cn2cncn2)C1)c1ccccc1` (stereo not drawn) was -9.78%; that for `CSC(C)C(=O)NCCCc1cc(N)n(-c2ccccc2)n1` (stereo not drawn) was 3.25%.
Regarding `CC(C)OCCOCc1cccc(NC(=O)NCCn2ccnc2)c1`, the cytotoxicity at 10 µM is -4.63%.
On to `CCOCCC(=O)Nc1cccc(Oc2ccccn2)c1`, for which the cytotoxicity at 10 µM was found to be 8.32%.
The value for `CN(Cc1cnn(C)c1)C(=O)c1ccc(=O)n(C)n1` was -7.87%; that for `C[C@@H](CO)Nc1nccc(-c2cnc3sc(Cl)cn3c2=O)n1` was 2.52%; that for `CO[C@H]1C[C@@H](O)C12CCN(C(=O)NCc1ccco1)CC2` was -2.04%.
For `Nc1nccc(-c2cccc3ccnn23)n1`, the cytotoxicity at 10 µM was -3.81%.
Take `CCC(C(=O)NC1CCN(S(C)(=O)=O)CC1)n1cccn1` (stereo not drawn): the cytotoxicity at 10 µM was -2.42%.
On to `O=C(CN1CCCCCC1)NCc1ccc2[nH]c(=O)[nH]c2c1`, for which the cytotoxicity at 10 µM was -2.86%.
The value for `COCc1cc(N2C[C@@H](C)[C@](O)(C3CC3)C2)ncn1` was 3.73%.
In the case of `O=C(CCCN1CCCCC1)NC(C(=O)O)c1cccc(F)c1` (stereo not drawn), the cytotoxicity at 10 µM was 1.91%.
The value for `O=C(NC1CC1)c1ccnc(-c2cc(NCCO)nc3[nH]ccc23)c1` was 5.61%; that for `CC(=O)N1CCCN(c2nccc(-c3c(C)nn(C)c3C)n2)CC1` was 9.21%.
The value for `COc1cccc2c(=O)n(Cc3cccnc3)cnc12` was -7.85%; that for `CSCCN1CCC(NC(=O)OC(C)(C)C)CC1` was 12.3%; that for `CC(C)c1cc(NC(=O)c2ccncc2)[nH]n1` was -0.396%.
For `O=C(CCN1CCN(c2ccc3nncn3n2)CC1)N1CCCCC1`, the cytotoxicity at 10 µM is -6.73%.
Consider `COC(=O)C(NC(=O)C1CCC1)c1cc(F)ccc1F` (stereo not drawn), for which the cytotoxicity at 10 µM stood at 5.54%.
With `COc1ccc(C(=O)N(C)Cc2c(C)noc2C)cn1` the figure was -12.9%; with `O=C(NCCn1nc2ccccn2c1=O)c1sccc1-c1ccccc1`, -12.7%.
The value for `Cn1nc2c(cc1=O)CN(Cc1nc(-c3ccccn3)no1)CC2` was -3.51%; that for `CN(Cc1noc(C2CC2)n1)C1CCN(Cc2ccc(F)c(F)c2)C1` (stereo not drawn) was -0.279%; that for `Cc1csc(CNCc2c(C)nn(C)c2N2CCOCC2)n1` was -9.07%.
With `CCOCCN1CCN(CC(=O)N2CCC2)CC1CC` (stereo not drawn) the figure was -2.15%; with `CCc1n[nH]c(C2CN(C(=O)c3ncoc3CC)CCO2)n1` (stereo not drawn), 0.567%; with `Cn1ccc(C(=O)NCc2ccc(CN3CCCCC3)cc2)cc1=O`, -12.4%.
For the compound `CCc1nc(C)c(C(=O)NCCN2CCCC2)s1`, the cytotoxicity at 10 µM came to 1.94%.
With `CS(=O)(=O)N1CCC(NC(=O)COc2ccccc2Cl)CC1` the figure was -1.99%; with `COc1ncccc1NC(=O)NC1CCCN(c2ncccn2)C1` (stereo not drawn), -28.8%; with `CN(CC(=O)N1CCCCC1c1nc(C(C)(C)C)cs1)C1CC1` (stereo not drawn), -2.77%.
The value for `COc1cccc(CN2CCCC2Cn2nc(C)nc2C)c1` (stereo not drawn) was 0.665%.
For the compound `c1ccc(-c2nc(CNCCn3cccn3)cs2)cc1`, the cytotoxicity at 10 µM was -1.56%.
With `CSC(C)C(=O)N1CCCN(Cc2cnn(C(C)C)c2)CC1` (stereo not drawn) the figure was -6.29%.
With `CC(NC(=O)N(C)CCCOc1ccc(F)cc1)c1nncn1C` (stereo not drawn) the figure was 2.48%; with `Cc1cnn(CC2CCCCN2CC(=O)Nc2c(C)n[nH]c2C)c1` (stereo not drawn), 1.8%.
Regarding `COc1ccc(C(=O)N2CCC(Nc3ccc(C)nn3)CC2)c(F)c1`, the cytotoxicity at 10 µM was 1.15%.
With `O=C(O)[C@]12CCCN(Cc3ccncc3)C[C@H]1CN(c1ncccn1)C2` the figure was 2.59%; with `COc1ncnc2c1CCN(Cc1nccs1)CC2`, 8.73%; with `Cn1cc(CN2CC[C@H]3O[C@H](C(=O)NCc4ccco4)CC[C@H]32)cn1`, -1.85%.
Turning to `Cc1ncsc1CN1CCO[C@H]2[C@H](Oc3ccccn3)CC[C@@H]21`, the cytotoxicity at 10 µM is -0.762%.
As to `CC(=O)N1CCC2(CCN(Cc3ccccn3)C2=O)C1` (stereo not drawn), the cytotoxicity at 10 µM was 0.0869%.
The value for `Cc1nn(C)c(N(C)C)c1CNC1CCc2c(F)cccc21` (stereo not drawn) was -5.87%; that for `CC(C)[C@H](N)C(=O)N1CCSc2ccccc2C1` was -5.53%; that for `Cc1cc(C)c(CNCC(O)c2ccc(F)c(F)c2)c(C)c1` (stereo not drawn) was 6.59%.
With `CC(C)C(=O)N1CC[C@@H]2[C@H](CC1)N(Cc1cccnc1)CCS2(=O)=O` the figure was -7.77%; with `Cc1ccc(-n2cc3[nH]c(=O)[nH]n3c2=O)cc1`, 1.22%.
With `CC(=O)Nc1c(C)noc1C=Cc1ccc(S(=O)(=O)N2CCCC2)cc1` the figure was 0.931%.

The values above are taken from ChEMBL document CHEMBL4513216, “Probing the Open Global Health Chemical Diversity Library for Multistage-Active Starting Points for Next-Generation Antimalarials” (ACS Infect Dis, 2020).
